Experiment [1] relates to wild type CaMKII kinase domain (residues 1–283). In kind it is binding. The note with it: ITC; for −TΔS: 25 °C, pH 7.5, Mg2+-AMPPNP, mean and standard deviation of the mean.
The subject of experiment [2] is wild type CaMKII kinase domain. Also on record: species or system Drosophila. The note with it: LC-HRMS of final ITC mixture, Mg2+-AMPCP. The essentials: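 Sample is the end-point mixture of isothermal titration calorimetry at 25 °C. MBP-dEAG channel fragment was titrated into a cell holding the Drosophila CaMKII kinase domain (residues 1–283, E. coli-expressed, wild type or D136N), with one 2 μl injection then 27 × 10 μl. Partners were first co-dialysed against 25 mM HEPES pH 7.5, 150 mM KCl, 0.5 mM TCEP, then with 1 mM MgCl₂ + 250 μM nucleotide. Final composition was 5 mM MgCl₂ and 1 mM nucleotide.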

Experiment [3] deals with CaMKII^K43M,D136N kinase domain. Kind of experiment: Isothermal titration calorimetry with K43M/D136N CaMKII kinase domain. In kind it is binding, Drosophila. The note with it: ITC, 25 °C, pH 7.5, Mg2+-AMPPNP, mean and standard deviation of the mean, n=3. A general note: In ITC the heat of successive injections is recorded.
In experiment [4] the test system is CaMKII^D136N kinase domain (residues 1–283). In kind it is binding. The following applies: ITC, 25 °C, pH 7.5, Mg2+-AMPPNP, mean and standard deviation of the mean, n=4.
In experiment [5] the test system is wild type dEAG channel. Put plainly: Two-electrode voltage clamp in oocytes, wild type dEAG channel. It is filed as cell-based, Drosophila. The following applies: Xenopus laevis oocytes, co-expression with inactive kinase (K43M/D136N); n=6–8. The essentials: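 Xenopus oocytes were defolliculated with 75 µg/ml Liberase for 40–60 min in Ca²⁺-free ND96. Stage V–VI cells were injected with premixed channel and kinase cRNA, then kept 1–5 d at 16 °C in storage solution containing gentamycin. Currents were recorded by standard two-microelectrode voltage clamp under continuous perfusion with 96 mM NaCl, 2 mM KCl, 0.3 mM CaCl₂, 1 mM MgCl₂, 5 mM HEPES, pH 7.4.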
(Two-electrode voltage clamp is typically applied to oocytes expressing channels or transporters.)

For experiment [6], the system named is T787A dEAG channel. Kind of experiment: Two-electrode voltage clamp in oocytes, T787A dEAG channel. In kind it is cell-based, Drosophila. The following applies: Xenopus laevis oocytes, n=7–10.
Sequence of T787A dEAG channel (Q02280 whole entry T787A, the tested form may be a part): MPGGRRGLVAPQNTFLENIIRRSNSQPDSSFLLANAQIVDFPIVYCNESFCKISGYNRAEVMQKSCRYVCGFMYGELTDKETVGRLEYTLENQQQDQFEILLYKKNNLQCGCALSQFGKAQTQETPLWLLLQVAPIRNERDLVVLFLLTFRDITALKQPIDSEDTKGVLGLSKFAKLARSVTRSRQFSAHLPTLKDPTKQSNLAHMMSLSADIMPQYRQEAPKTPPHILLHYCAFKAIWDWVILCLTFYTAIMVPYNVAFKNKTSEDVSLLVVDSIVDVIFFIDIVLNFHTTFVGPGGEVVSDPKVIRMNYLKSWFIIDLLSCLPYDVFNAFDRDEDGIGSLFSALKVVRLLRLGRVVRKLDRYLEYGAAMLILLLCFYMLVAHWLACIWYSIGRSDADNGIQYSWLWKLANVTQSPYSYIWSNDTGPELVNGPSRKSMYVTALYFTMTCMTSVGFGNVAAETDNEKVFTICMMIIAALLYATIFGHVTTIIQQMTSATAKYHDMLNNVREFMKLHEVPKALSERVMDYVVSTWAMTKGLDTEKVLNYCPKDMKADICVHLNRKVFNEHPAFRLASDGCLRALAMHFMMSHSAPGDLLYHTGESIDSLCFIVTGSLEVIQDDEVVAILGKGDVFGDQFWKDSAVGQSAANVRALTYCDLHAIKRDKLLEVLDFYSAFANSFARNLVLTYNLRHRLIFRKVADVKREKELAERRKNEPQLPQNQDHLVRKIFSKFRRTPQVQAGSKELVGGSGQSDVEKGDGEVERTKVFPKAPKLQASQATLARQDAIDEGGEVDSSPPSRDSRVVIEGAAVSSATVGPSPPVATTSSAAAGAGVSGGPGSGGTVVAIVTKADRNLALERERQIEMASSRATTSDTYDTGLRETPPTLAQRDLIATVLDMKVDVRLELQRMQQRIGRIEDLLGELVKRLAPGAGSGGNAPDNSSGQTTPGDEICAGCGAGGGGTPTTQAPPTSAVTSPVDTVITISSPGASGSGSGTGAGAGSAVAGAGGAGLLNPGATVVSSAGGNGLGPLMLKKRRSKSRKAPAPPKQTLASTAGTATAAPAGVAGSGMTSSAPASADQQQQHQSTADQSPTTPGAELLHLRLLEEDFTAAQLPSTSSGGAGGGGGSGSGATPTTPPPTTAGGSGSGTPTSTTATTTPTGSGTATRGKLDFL
Experiment [7] has as its target T1, CaMKII kinase domain D136N mutant (residues 1–283) (Drosophila, UniProt Q00168 1-283, D136N). Kind of experiment: ITC.
Experiment [8] concerns the target T2, wild type CaMKII kinase domain (residues 1–283) (Drosophila, UniProt Q00168 1-283). Kind of experiment: ITC.
Experiment [9] concerns the target CaMKII kinase domain K43M/D136N mutant (Drosophila, UniProt Q00168 1-283, K43M | D136N). Put plainly: ITC.
The target in experiment [10] is T1, CaMKII kinase domain D136N mutant …. Kind of experiment: ITC. The source holds these as a separate data set.
In experiment [11] the target is T2, wild type CaMKII kinase domain …. Put plainly: ITC. The source holds these as a separate data set.
The target is the same in experiment [12]. Kind of experiment: ITC. The source holds these as a separate data set.
Experiment [13] has as its target T1, CaMKII kinase domain D136N mutant …. Put plainly: crystal structure.
The mark [14] stands for this setting: dEAGlong, individually fitted, n=4 (WT), n=3 (R784A, D789A).

Broadly, the Kd is a measure of binding affinity in units of concentration. A low value points to tighter binding. In general, stoichiometry N refers to the number of molecules, sites or subunits per partner or assembly.

Where a chain is given by its changes, count along the chain named. Names and notes keep the numbering of the source. Values joined by “and” are separate entries in the source; they are usually repeats but may differ in a detail not shown here. Identical values can stand only once. Like-named read-outs stand apart in the source and are kept apart here. Non-standard residues stand in square brackets, D forms with d. No end group written: not given here. pT = C[C@@H](OP(=O)(O)O)[C@H](N)C(=O)O; MBP = not defined here

T2 sequence (Q00168 1-283): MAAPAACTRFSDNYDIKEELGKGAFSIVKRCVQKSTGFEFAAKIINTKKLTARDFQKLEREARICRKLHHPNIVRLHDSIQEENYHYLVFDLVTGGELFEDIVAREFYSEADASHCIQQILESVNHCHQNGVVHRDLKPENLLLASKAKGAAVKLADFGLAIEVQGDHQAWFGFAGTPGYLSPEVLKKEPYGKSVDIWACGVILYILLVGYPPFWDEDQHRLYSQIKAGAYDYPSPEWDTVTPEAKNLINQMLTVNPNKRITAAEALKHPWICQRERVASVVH
Sequence of CaMKII kinase domain K43M/D136N mutant (Q00168 1-283 K43M/D136N): as the sequence (Q00168 1-283) above, with K43M, D136N counted along it
T1 sequence (Q00168 1-283 D136N): as the sequence (Q00168 1-283) above, with D136N counted along it

Regarding “EAGshort: dEAG residues 768 to 795 with mutations S778N and T781K, fused to maltose-binding protein ({MBP}-VFPKAPKLQANQAKLARQDTIDEGGEVD; reading uncertain; also: N-terminal His6, state not given here)”, the “−TΔS” value in experiment [1] (dEAGshort, wild type kinase, n=3) came out at 11.4 ± 0.9 kcal/mol; in [3], 8.7 ± 0.1 kcal/mol; in experiment [4], 5.3 ± 3.8 kcal/mol. The “phosphorylation state of fragment at end of ITC” value in [2] is reported as “dephosphorylated during the titration”.

On to “inactive Drosophila kinase: full-length Drosophila CaMKII with two point mutations (K43M/D136N) in the active site”, for which, in experiment [5], the “reduction of channel current” value is on record as “more than 10 fold”. Moreover, the “effect of co-expressed kinase on channel activity” value in experiment [6] is reported as “loss of measurable currents”.

On to “dEAGlong^P: phosphorylated dEAGlong channel fragment used in crystal structure (VFPKAPKLQASQATLARQD[pT]IDEGGEVDSSPPSRDSRVVIEGAAVSSATVGPS; also: phosphothreonine at T787)”, for which the “affinity relative to typical kinase-substrate (KD ~200 μM)” value in experiment [1] (fold tighter than expected for a kinase-substrate, typical KD from ref 27) was “approximately 200 fold”.

On to “EAGlong^D789A: alanine mutant D789A of MBP-dEAGlong ({MBP}-VFPKAPKLQASQATLARQDTIAEGGEVDSSPPSRDSRVVIEGAAVSSATVGPS; reading uncertain)”, for which the “−TΔS” value in [1] (setting [14]) was 5.7 ± 2.3 kcal/mol.

With “EAGlong^R784A: alanine mutant R784A of MBP-dEAGlong ({MBP}-VFPKAPKLQASQATLAAQDTIDEGGEVDSSPPSRDSRVVIEGAAVSSATVGPS; reading uncertain)”, the “−TΔS” value in [1] (setting [14]) was determined as 4.4 ± 4.7 kcal/mol.

As for VFPKAPKLQANQAKLARQDTIDEGGEVD (domain or fragment, UniProt Q02280 768-795, looked up), the Kd in experiment [7] was 216 nM; in [8] it was 94 nM; in [9], 173 nM; in [10], 197 nM. Moreover, the dH in experiment [7] was -16.3 kcal/mol; in experiment [8], -21 kcal/mol; in experiment [9], -18 kcal/mol; in experiment [10], -14.5 kcal/mol. Moreover, the “stoichiometry N” value in experiment [7] worked out at 0.83; in experiment [8] it was 0.86; in experiment [9], 0.79; in experiment [10], 0.81.

B1: MBP-dEAG_(long) (wild-type Drosophila EAG CaMKII-binding fragment, residues 768 to 820, fused to maltose-binding protein) (domain or fragment, UniProt Q02280 768-820, looked up)
chain: {MBP}-VFPKAPKLQASQATLARQDTIDEGGEVDSSPPSRDSRVVIEGAAVSSATVGPS
modifications: reading uncertain
With B1, in experiment [11], the dissociation constant (Kd) came to 674 nM, the dH is -17.3 kcal/mol and the “stoichiometry N” value stood at 0.96. In experiment [12], binding was characterised by a dissociation constant (Kd) of 1000 nM, the dH was -7.3 kcal/mol and the “stoichiometry N” value worked out at 0.94.

B2: MBP-dEAG_(long) R784A (domain or fragment, Drosophila, UniProt Q02280 768-820, looked up)
chain: VFPKAPKLQASQATLAAQDTIDEGGEVDSSPPSRDSRVVIEGAAVSSATVGPS
As for B2, in [11], the Kd was 47000 nM, the dH was -10.3 kcal/mol and the “stoichiometry N” value was found to be 0.85.

B3: MBP-dEAG_(long) Q785A (domain or fragment, Drosophila, UniProt Q02280 768-820, looked up)
chain: B2 chain with A17R, Q18A
Consider B3, for which, in experiment [11], binding was characterised by a dissociation constant (Kd) of 12600 nM; the dH was -18.5 kcal/mol; the “stoichiometry N” value was 0.747 and 0.664.

B4: MBP-dEAG_(long) L782A (domain or fragment, Drosophila, UniProt Q02280 768-820, looked up)
chain: B2 chain with L15A, A17R
Consider B4, for which, in experiment [11], the affinity, expressed as Kd, was 24600 nM; the dH is -3.75 kcal/mol; the “stoichiometry N” value is 1.28 and 0.645.

B5: MBP-dEAG_(long) E790A (domain or fragment, Drosophila, UniProt Q02280 768-820, looked up)
chain: B2 chain with A17R, E23A
As to B5, in [11], the Kd was found to be 2430 nM, the dH was -15.7 kcal/mol and the “stoichiometry N” value was found to be 1.06.

B6: MBP-dEAG_(long) E793A (domain or fragment, Drosophila, UniProt Q02280 768-820, looked up)
chain: B2 chain with A17R, E26A
With B6, in experiment [11], the Kd came out at 1680 nM, the dH was -16.7 kcal/mol and the “stoichiometry N” value worked out at 0.978.

B7: MBP-dEAG_(long) I788A (domain or fragment, Drosophila, UniProt Q02280 768-820, looked up)
chain: B2 chain with A17R, I21A
Regarding B7, in experiment [11], the Kd amounted to 80300 nM; the dH is -10.5 kcal/mol; the “stoichiometry N” value is 0.667 and 1.09.

B8: MBP-dEAG_(long) D789A (domain or fragment, Drosophila, UniProt Q02280 768-820, looked up)
chain: B2 chain with A17R, D22A
Consider B8, for which, in experiment [11], the dissociation constant (Kd) worked out at 7300 nM, the dH was -12.7 kcal/mol and the “stoichiometry N” value came to 1.02.

B9: phosphorylated dEAG_(long) channel fragment (dEAG_(long)^P), MBP removed (domain or fragment, Drosophila, UniProt Q02280 768-820, looked up)
chain: VFPKAPKLQASQATLARQD[pT]IDEGGEVDSSPPSRDSRVVIEGAAVSSATVGPS
modifications: also: phosphothreonine at T787
As for B9, the binding result in experiment [13] is on record as “binds”.

Take {MBP}-VFPKAPKLQANQAKLARQD[pT]IDEGGEVD (domain or fragment, Drosophila, UniProt Q02280 768-795, looked up, reading uncertain) [MBP-dEAG_(short)^P (phosphorylated dEAG_(short), phosphorylated at T787)]: in [7], binding was put at a Kd of 0.475 nM, the dH is -8.9 kcal/mol and the “stoichiometry N” value stood at 1.07.

Values taken from article PMC6658111 (Journal of molecular biology, 2018).
